Compound activity from PubChem.
Compounds with a hit are over-represented: about 4.6% of the library has one in this group of screens.
RAM network inh: inhibitors of the yeast RAM network, primary screen, dse1pr::URA3 reporter, 5-FOA selection; S. cerevisiae dse1pr::URA3 reporter, 5-FOA growth OD615, 2 d; analog-sensitive cbk1-as2 kinase mutant strain; inhibition, % at 50 µM; 190,000 tested, 1.8% active;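 active = inhibition above a set limit, 3 SD over mean compound inhibition, cut at about 8.4% in these data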;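 also: 0% = DMSO-only wells with no growth and 100% = 10 µM 1-NA-PP1 full growth; inhibition rescues growth on 5-FOA so higher OD means more RAM inhibition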
p47phox inh: p47phox/p22phox peptide binding inhibitors, primary screen, biochemical, uHTS, NADPH oxidase regulatory subunit; AID 1274, 2008; inhibition, % at 24.7 µM; fluorescence polarization, 2 h; Neutrophil cytosol factor 1 (Homo sapiens), P14598; 220,000 tested, 0.53% active;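 active = inhibition above about 30%, limit read from the data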;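 also: 0% = p47phox with labelled peptide and 100% = labelled peptide alone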
Target sequence (P14598 whole entry, looked up): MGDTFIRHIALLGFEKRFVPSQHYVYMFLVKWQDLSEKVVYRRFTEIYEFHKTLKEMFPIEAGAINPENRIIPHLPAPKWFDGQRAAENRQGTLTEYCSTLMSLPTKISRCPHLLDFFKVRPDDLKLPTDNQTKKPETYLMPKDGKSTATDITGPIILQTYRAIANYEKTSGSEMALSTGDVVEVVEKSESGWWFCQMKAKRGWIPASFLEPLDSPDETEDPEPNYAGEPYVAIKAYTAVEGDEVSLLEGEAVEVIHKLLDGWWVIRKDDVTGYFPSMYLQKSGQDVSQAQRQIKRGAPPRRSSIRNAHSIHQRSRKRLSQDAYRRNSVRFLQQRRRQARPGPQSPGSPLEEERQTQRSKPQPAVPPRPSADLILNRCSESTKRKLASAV
Arbovirus anti: antivirals against arbovirus infection, primary screen, cell-based, full library, 10K replicate subset. arbovirus infection cell-based antiviral screen. inhibition, % at 10 µM. 200,000 tested, 0.37% active. AID 1251, 2008; in the data active = inhibition above about 30%
Biofilm kill mix: clotrimazole potentiators killing C. albicans biofilm, primary screen, 4-compound mixtures. C. albicans biofilm persisters + clotrimazole, fluorescence viability; primary screen in compound mixtures of four per well. inhibition, % at 7.6 µM. 120,000 tested, 0.02% active. AID 1242, 2008;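 active = inhibition above 30.3% in the primary screen of four-compound pools, then above 30% when the compound was retested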;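 also: compounds exposed to preformed 24 h biofilms for 48 h; 0% = untreated biofilm control and 100% = clotrimazole plus chlorhexidine kill blank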
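Incubation: 24 h biofilm formation, then 48 h compound exposure, 37 °C | Material: C. albicans biofilms | Buffer or medium: RPMI/MOPS medium, pH 7.0 | Measured by: 2-h Alamar Blue fluorescence, 535/590 nm excitation/emission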
WT yeast gro inh: growth inhibition of WT strain, primary screen, mitochondrial fusion inhibitor project, WT and mutant strains, chemical genetic; 190,000 tested, 2.1% active; mitochondrial fusion phenotypic screen; AID 1362, 2008; inhibition, % at 10 µM; in the data active = inhibition above about 58%; tested in S. cerevisiae
Hck Nef HTS: inhibitors of Nef-activated human Hck kinase, primary screen, biochemical, Z-Lyte FRET, 384-well, Hck-YEEI. Tyrosine-protein kinase HCK (Homo sapiens), P08631. Recombinant Hck-YEEI plus Nef, Z-Lyte FRET kinase assay. inhibition, % at 20 µM. 220,000 tested, 0.68% active. AID 463187, 2010;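 active = Hck-Nef kinase inhibition above about 50%, limit read from the data; inactive = inhibition below that limit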;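 also: 0% = DMSO with Hck plus Nef and 100% = Hck alone without Nef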
Numbers without * were called inactive; x = no result shown; + = active, no number.

SMILES	RAM network inh	p47phox inh	Arbovirus anti	Biofilm kill mix	WT yeast gro inh	Hck Nef HTS
O=C(Nc1nc2ccc(F)cc2s1)c1ccccn1	1.8	-21.3	-25.8	6.8	79.4*	25.7
Cc1nn2c([nH]c(=O)c3ccccc32)c1C=O	-0.9	-3.7	5.8	x	15.0	5.2
CC(=O)NC1=NN(C(C)=O)C(c2ccccn2)S1 (centres undefined)	0.0	-3.9	3.8	-7.0	-3.2	1.7
COc1ccc(NC(=O)C2CCN(S(=O)(=O)c3ccc(C)cc3)CC2)cc1OC	3.4	-10.3	-2.0	x	-2.6	1.8
C=C(C)c1cccc(C(C)(C)NC(=O)Nc2ccc(Cl)cn2)c1	11.1*	-7.8	-19.3	17.0	74.3*	1.4
COc1cc2c(cc1NC(=O)CSc1ccc(C)cc1)oc1ccccc12	4.3	-21.2	0.0	x	40.3	-0.4
CCOC(=O)c1cc2c(ccn2C)n1Cc1ccc(C#N)cc1	10.4*	-10.5	-13.0	13.3	-18.2	16.3
CN(C)CCCNC(=O)c1ccc(=O)[nH]n1	x	-13.7	x	20.4	x	0.2
COc1ccc(CC2S/C(=N/N=C/c3ccc(O)cc3)NC2=O)cc1 (centres undefined)	5.1	-21.6	-4.6	6.7	-7.3	9.6
O=C(C[n+]1ccc2ccccc2c1)c1cccc2ccccc12	1.0	-5.7	6.2	17.6	3.6	19.6
CCOC(=O)c1c(NC(=O)CSc2ccccc2C(=O)O)sc(C)c1C	4.2	2.9	32.8*	13.6	-15.6	18.6
C=CCn1c(SCC2CCCCO2)nc2sc(CC)cc2c1=O (centres undefined)	x	-3.5	x	6.8	x	24.6
CCCNCC1C(Oc2ccc(Cl)cc2)C(=O)N1c1ccccc1C (centres undefined)	1.9	-2.9	-2.5	11.8	16.6	4.1
O=C(NCc1ccco1)c1cc2sccc2n1Cc1ccccc1	9.9*	-31.6	11.7	15.0	61.0*	1.4
NC(=O)c1cccnc1OCC(F)(F)F	x	-18.5	x	19.1	x	6.9
Cc1ccc(-n2nc(C)c(NC(=O)CCl)c2C)cc1	0.2	0.2	34.8*	14.2	-6.6	3.0
FC(F)(F)c1ccc2c(c1)NCC1CCCN21 (centres undefined)	1.1	51.0*	0.5	9.2	10.7	-9.5
Cc1ccccc1N1CCN(C2=NC(=O)/C(=C\c3cccs3)S2)CC1	5.2	-52.9	-29.3	5.6	63.7*	3.0
O=S(=O)(c1cccc(F)c1)N1CCc2sccc2C1c1ccc(OC(F)(F)F)cc1 (centres undefined)	x	-8.2	x	14.7	x	-9.1
CCn1c(-c2ccc3[nH]c(C)c(C)c3c2)n[nH]c1=S	1.0	-9.2	0.5	x	7.1	1.6
O=C(c1cc(-c2ccccc2)nc2ccccc12)N1CCc2ccccc2C1	4.5	-13.2	8.6	15.7	71.1*	3.1
COc1cc(CCC(=O)OCC(=O)Nc2c(C)cccc2C(C)C)cc(OC)c1OC	2.4	-6.5	2.8	15.0	-11.8	1.5
COc1ccc(NC(=O)c2cc(-c3cccc(OC)c3)on2)cc1	1.4	-8.1	-5.9	9.2	-8.4	36.9
CC(=O)NCCn1c(SCC(=O)NCCC2=CCCCC2)nc2ccccc2c1=O	2.4	2.1	-4.9	x	-3.8	0.1
CC1CC(C)CN(c2ncnc3c2cnn3-c2ccc(Cl)cc2)C1 (centres undefined)	5.7	-10.9	4.4	x	61.6*	-5.4
SMILES	RAM network inh	p47phox inh	Arbovirus anti	Biofilm kill mix	WT yeast gro inh	Hck Nef HTS
O=C(COC(=O)C12CC3CC(CC(O)(C3)C1)C2)Nc1ccccc1OC(F)F	-0.9	-2.8	13.8	x	58.4*	2.9
O=C(NCCc1ccccc1)C1CC(c2ccccc2O)=NO1 (centres undefined)	1.1	1.4	4.3	x	-2.1	3.1
Cc1cc(C)n2nc(SCCC(=O)NCc3ccccc3)nc2n1	0.6	-0.7	3.3	13.4	-11.6	-2.4
N#CC1=C(N)C2=CCCC[C@H]2[C@H](c2ccc(Br)cc2)C1(C#N)C#N	2.4	-33.2	-0.1	14.9	67.6*	2.9
COc1cccc(-c2cc(C(=O)Nc3cccc(O)c3)no2)c1	9.2*	-8.8	2.4	x	12.8	1.3
O=C1C=C(Nc2ccccc2)C(=O)c2ccccc21	1.0	6.4	-24.0	18.1	64.0*	17.6
O=C(/C=C/c1ccc(OCCCF)cc1)NCc1ccc(Cl)cc1	2.9	2.4	-4.0	x	33.9	0.8
CCn1c(CSc2nc3ccccc3s2)nc2ccccc21	0.4	-25.4	-4.7	x	63.5*	2.4
Cc1sc2nc(CN(C(=O)NC3CCCCC3)C3CCCC3)[nH]c(=O)c2c1C	3.0	-10.4	-13.9	5.7	-3.0	5.8
O=[N+]([O-])c1ccc(C(O)C23CN4CN(CN(C4)C2)C3)cc1 (centres undefined)	0.4	-4.4	-2.7	12.7	-4.6	19.0
Cc1ccc(S(=O)(=O)N2CCOCC2)cc1NC(=O)c1cccc(S(=O)(=O)N2CCCC2)c1	1.8	1.3	5.8	19.3	-23.2	17.7
O=C(N=C1SCC(=O)N1c1ccccc1Cl)c1ccccc1	1.4	-61.5	12.3	6.6	77.5*	20.6
COC(=O)c1ccc(CSc2nc3ccccc3c(=O)n2Cc2ccco2)o1	9.7*	-6.2	16.1	x	2.4	1.1
Cc1cc(SCC(=O)OCC(=O)NCc2ccc3c(c2)OCO3)c(C)cc1Br	11.2*	-24.4	-4.3	-4.0	-2.8	7.7
CCC/C(O)=C1\C(=O)CCCC1=NCCc1c(C)[nH]c2ccccc12	x	-94.7	x	21.4	x	19.4
CCOC(=O)c1ccc(NC(=O)CSc2nnc(Cn3c(=O)sc4ccccc43)n2C)cc1	1.1	+	-2.8	x	9.1	3.3
CCOc1ccc(C(C(=O)NC2CCCC2)N(Cc2ccccc2)C(=O)c2nsc(Cl)c2Cl)cc1 (centres undefined)	4.6	-7.0	-30.8	x	62.4*	0.6
O=C(COC(=O)c1ccc2ccccc2n1)c1ccccc1	0.4	-3.2	4.0	11.8	-0.8	9.2
Cc1ccc(Nc2nc(CSc3nnc(-c4cccs4)o3)cs2)cc1	4.6	-8.1	11.8	x	15.6	0.3
CCC(C)NCCCOc1c(C)cc(C)cc1Br (centres undefined)	0.4	-5.5	-15.4	14.1	10.4	0.5
COc1ccc(-n2ncc3c(NCc4ccco4)ncnc32)cc1	-0.9	-7.4	-1.2	x	68.5*	2.1
CCOc1[nH]n(-c2ccccc2)c(=O)c1C=Nc1ccc(OC)cc1	9.0*	10.3	-2.4	8.1	3.5	-4.7
CCOc1cc(N2CCOCC2)c(OCC)cc1NC(=O)c1ccc(C)cc1	2.6	0.2	-8.3	12.3	-1.2	25.3
